Results taken from ChEMBL document CHEMBL4689842, “EUbOPEN Chemogenomics Library wave 1” (2021).

Tested on: Fibroblast
Assay: Multiplex assay against human fibroblast
Format: toxicity, cell-based
How it was run: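 Tubulin, mitochondrial-mass and membrane-permeability phenotypes are per cents of healthy-nucleus cells. Cells were gated by CellPathfinder machine learning into Hoechst high-intensity objects or normal cells, normal cells into healthy, pyknosed or fragmented nuclei, and pyknosed cells into mitotic or apoptotic. Before that, live cells stained at seeding with Hoechst33342, BioTracker Green Microtubule Cytoskeleton Dye, MitoTracker Red and Annexin V Alexa Fluor 680 were imaged on a CQ1 microscope at 37°C and 5% CO2 after compound addition.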

[1] = 12 h, 1 µM, compound concentration 1 uM, replicate 1
[2] = 12 h, 1 µM, compound concentration 1 uM, replicate 2
[3] = 12 h, 10 µM, compound concentration 10 uM, replicate 1
[4] = 12 h, 10 µM, compound concentration 10 uM, replicate 2
[5] = 24 h, 1 µM, compound concentration 1 uM, replicate 1
[6] = 24 h, 1 µM, compound concentration 1 uM, replicate 2
[7] = 24 h, 10 µM, compound concentration 10 uM, replicate 1
[8] = 24 h, 10 µM, compound concentration 10 uM, replicate 2
[9] = 48 h, 1 µM, compound concentration 1 uM, replicate 1
[10] = 48 h, 1 µM, compound concentration 1 uM, replicate 2
[11] = 48 h, 10 µM, compound concentration 10 uM, replicate 1
[12] = 48 h, 10 µM, compound concentration 10 uM, replicate 2

Structure (SMILES): Cc1nc(Cc2cccc(C(F)(F)F)c2)sc1-c1ccc(C(N)=O)nc1 [TP-024n]
- Population Apoptotic (%) [1]: 59%
- Population Fragmented Nuclei (%) [1]: 16%
- Population Healthy Nuclei (%) [1]: 45%
- Population Hoechst High Intensity Objects (%) [1]: 11%
- Population Membrane Permeable-Phenotype (%) [1]: 23%
- Population Mitochondria Different-Phenotype (%) [1]: 3%
- Population Mitotic Cells (%) [1]: 40%
- Population Normal (%) [1]: 88%
- Population Pyknosed Nuclei (%) [1]: 37%
- Population Tubulin-Different-Phenotype (%) [1]: 33%
- Total Cell Count [1]: 125
- Population Apoptotic (%) [2]: 50%
- Population Fragmented Nuclei (%) [2]: 0%
- Population Healthy Nuclei (%) [2]: 94%
- Population Membrane Permeable-Phenotype (%) [2]: 2%
- Population Mitochondria Different-Phenotype (%) [2]: 18%
- Population Mitotic Cells (%) [2]: 50%
- Population Pyknosed Nuclei (%) [2]: 5%
- Population Tubulin-Different-Phenotype (%) [2]: 16%
- Total Cell Count [2]: 130
- Population Apoptotic (%) [3]: 63%
- Population Fragmented Nuclei (%) [3]: 25%
- Population Healthy Nuclei (%) [3]: 37%
- Population Hoechst High Intensity Objects (%) [3]: 14%
- Population Membrane Permeable-Phenotype (%) [3]: 2%
- Population Mitochondria Different-Phenotype (%) [3]: 16%
- Population Mitotic Cells (%) [3]: 36%
- Population Normal (%) [3]: 86%
- Population Pyknosed Nuclei (%) [3]: 36%
- Population Tubulin-Different-Phenotype (%) [3]: 67%
- Total Cell Count [3]: 150
- Population Apoptotic (%) [4]: 66%
- Population Fragmented Nuclei (%) [4]: 17%
- Population Healthy Nuclei (%) [4]: 67%
- Population Hoechst High Intensity Objects (%) [4]: 4%
- Population Membrane Permeable-Phenotype (%) [4]: 9%
- Population Mitochondria Different-Phenotype (%) [4]: 21%
- Population Mitotic Cells (%) [4]: 33%
- Population Normal (%) [4]: 95%
- Population Pyknosed Nuclei (%) [4]: 14%
- Population Tubulin-Different-Phenotype (%) [4]: 11%
- Total Cell Count [4]: 44
- Population Apoptotic (%) [5]: 46%
- Population Fragmented Nuclei (%) [5]: 17%
- Population Healthy Nuclei (%) [5]: 51%
- Population Hoechst High Intensity Objects (%) [5]: 11%
- Population Membrane Permeable-Phenotype (%) [5]: 31%
- Population Mitochondria Different-Phenotype (%) [5]: 1%
- Population Mitotic Cells (%) [5]: 53%
- Population Normal (%) [5]: 88%
- Population Pyknosed Nuclei (%) [5]: 32%
- Population Tubulin-Different-Phenotype (%) [5]: 29%
- Total Cell Count [5]: 113
- Population Apoptotic (%) [6]: 50%
- Population Fragmented Nuclei (%) [6]: 5%
- Population Healthy Nuclei (%) [6]: 91%
- Population Hoechst High Intensity Objects (%) [6]: 5%
- Population Membrane Permeable-Phenotype (%) [6]: 1%
- Population Mitochondria Different-Phenotype (%) [6]: 7%
- Population Mitotic Cells (%) [6]: 50%
- Population Normal (%) [6]: 95%
- Population Pyknosed Nuclei (%) [6]: 3%
- Population Tubulin-Different-Phenotype (%) [6]: 15%
- Total Cell Count [6]: 126
- Population Apoptotic (%) [7]: 64%
- Population Fragmented Nuclei (%) [7]: 19%
- Population Healthy Nuclei (%) [7]: 57%
- Population Hoechst High Intensity Objects (%) [7]: 13%
- Population Membrane Permeable-Phenotype (%) [7]: 5%
- Population Mitochondria Different-Phenotype (%) [7]: 12%
- Population Mitotic Cells (%) [7]: 35%
- Population Normal (%) [7]: 86%
- Population Pyknosed Nuclei (%) [7]: 23%
- Population Tubulin-Different-Phenotype (%) [7]: 58%
- Total Cell Count [7]: 152
- Population Apoptotic (%) [8]: 44%
- Population Fragmented Nuclei (%) [8]: 14%
- Population Healthy Nuclei (%) [8]: 58%
- Population Hoechst High Intensity Objects (%) [8]: 2%
- Population Membrane Permeable-Phenotype (%) [8]: 25%
- Population Mitochondria Different-Phenotype (%) [8]: 32%
- Population Mitotic Cells (%) [8]: 55%
- Population Normal (%) [8]: 97%
- Population Pyknosed Nuclei (%) [8]: 26%
- Population Tubulin-Different-Phenotype (%) [8]: 22%
- Total Cell Count [8]: 60
- Population Apoptotic (%) [9]: 52%
- Population Fragmented Nuclei (%) [9]: 21%
- Population Healthy Nuclei (%) [9]: 58%
- Population Hoechst High Intensity Objects (%) [9]: 19%
- Population Membrane Permeable-Phenotype (%) [9]: 22%
- Population Mitochondria Different-Phenotype (%) [9]: 1%
- Population Mitotic Cells (%) [9]: 47%
- Population Normal (%) [9]: 80%
- Population Pyknosed Nuclei (%) [9]: 20%
- Population Tubulin-Different-Phenotype (%) [9]: 31%
- Total Cell Count [9]: 116
- Population Apoptotic (%) [10]: 33%
- Population Fragmented Nuclei (%) [10]: 16%
- Population Healthy Nuclei (%) [10]: 80%
- Population Hoechst High Intensity Objects (%) [10]: 11%
- Population Membrane Permeable-Phenotype (%) [10]: 12%
- Population Mitochondria Different-Phenotype (%) [10]: 0%
- Population Mitotic Cells (%) [10]: 66%
- Population Normal (%) [10]: 88%
- Population Pyknosed Nuclei (%) [10]: 3%
- Population Tubulin-Different-Phenotype (%) [10]: 35%
- Total Cell Count [10]: 98
- Population Apoptotic (%) [11]: 77%
- Population Fragmented Nuclei (%) [11]: 19%
- Population Healthy Nuclei (%) [11]: 64%
- Population Hoechst High Intensity Objects (%) [11]: 9%
- Population Membrane Permeable-Phenotype (%) [11]: 11%
- Population Mitochondria Different-Phenotype (%) [11]: 15%
- Population Mitotic Cells (%) [11]: 22%
- Population Normal (%) [11]: 90%
- Population Pyknosed Nuclei (%) [11]: 16%
- Population Tubulin-Different-Phenotype (%) [11]: 44%
- Total Cell Count [11]: 148
- Population Apoptotic (%) [12]: 25%
- Population Fragmented Nuclei (%) [12]: 27%
- Population Healthy Nuclei (%) [12]: 68%
- Population Hoechst High Intensity Objects (%) [12]: 10%
- Population Membrane Permeable-Phenotype (%) [12]: 5%
- Population Mitochondria Different-Phenotype (%) [12]: 7%
- Population Mitotic Cells (%) [12]: 75%
- Population Normal (%) [12]: 89%
- Population Pyknosed Nuclei (%) [12]: 3%
- Population Tubulin-Different-Phenotype (%) [12]: 52%
- Total Cell Count [12]: 124
